Compound activity: PubChem, several laboratories
UPR CHOP act = apoptotic UPR (CHOP) activation | 330,000 compounds, 0.34% hits | activation, % at 10 µM | CHO-CHOP luciferase reporter, luminescence; percent of tunicamycin response over DMSO baseline;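 active = at 10 µM dose, activation of 40% or more, normalized to positive control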
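Test system: CHO CHOP reporter cells. Input: 500 CHO-CHOP cells per well. Medium: F12 with 10% FBS. Technique: luciferase luminescence. Measure: percent activation relative to tunicamycin control. Dosing: 10 µM compound, 0.5% DMSO. Timing: 16-18 h cell attachment, then 6 h compound exposure, 37 °C.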
CHOP inh = blocks CHOP induction under ER stress; CHO-K1 CHOP-promoter luciferase, tunicamycin-induced, 15-18 h; inhibition, % at 10 µM; 220,000 compounds, 3.8% hits;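 active = compounds that reduced the stress-induced luciferase reporter signal by more than about 70% of percent inhibition, limit read from the data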
XBP1 UPR activ = activators of adaptive arm of unfolded protein response (XBP1); CHO-XBP1 luciferase reporter, IRE1-XBP1 UPR activation, luminescence; percent of tunicamycin response, DMSO as zero; activation, % at 20 µM; 330,000 compounds, 0.33% hits; AID 463104;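 active = versus positive control, 20 µM dose yields 30% or more activation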
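incubation = overnight seeding at 37 °C, 6 h compound treatment at 37 °C | assay system = CHO-XBP1 cells stably carrying IRE1-XBP1-driven luciferase reporter | input = 1000 cells per well | detection = luciferase luminescence | dosing = single point, 20 µM final compound, 1% DMSO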
TLR4-MyD88 BLA = inhibitors of human TLR4-MyD88 binding. O00206+Q99836. HeLa CL3-4 TLR4/MyD88 BLA complementation, FRET ratio. inhibition, % at 8.4 µM. 200,000 compounds, 0.18% hits. AID 861; in the data active = inhibition above about 25%
TLR9-MyD88 block = inhibitors of human TLR9-MyD88 binding; 340,000 compounds, 0.21% hits; Q9NR96+Q99836; CHO BLA complementation TLR9-MyD88, CCF4 FRET ratio; inhibition, % at 4.98 µM;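 active = inhibition above the mean over all tested compounds plus 3 SD, cut at about 21% in these data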
NOD2 RIPK2 PPI = NOD2-RIPK2 protein interaction inhibition. CHO BLA complementation NOD2-RIPK2, CCF4 ratio. inhibition, % at 4.98 µM. 360,000 compounds, 0.38% hits; in the data active = inhibition above about 21%
XBP1 UPR conf = adaptive UPR (XBP1) activation, confirmed. 1,000 compounds, 63% hits. CHO-XBP1 IRE1-XBP1 luciferase reporter, luminescence. activation, % at 20 µM. shares compounds with XBP1 UPR activ;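 active = reporter signal at least 30% of the positive control's activation in two or more of four replicate wells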
TLR9-MyD88 cf = TLR9-MyD88 interaction inhibition, confirmation; inhibition, % at 4.98 µM; shares compounds with TLR9-MyD88 block; CHO TLR9/MyD88 BLA complementation, CCF4 FRET ratio; 680 compounds, 51% hits;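 active = mean inhibition across three repeats above about 21% taken from the earlier screen, limit read from the data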;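 note: blue over green emission ratio reports constitutive TLR9 MyD88 association via BLA complementation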
BLA counter-1 = non-selective beta-lactamase inhibitors in TLR9-MyD88 counter-screen | shares compounds with TLR9-MyD88 block | CHO-BLA cells, CCF4 FRET ratio, BLA reporter | inhibition, % at 4.98 µM | 680 compounds, 7% hits;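 active = mean inhibition above a 50% cutoff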;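 note: counterscreen of TLR9-MyD88 hits on CMV-driven BLA in CHO-K1 cells; higher means less blue over green ratio so more BLA blockade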
TLR9 CHO cytotox = CHO cell toxicity counter-screen for TLR9-MyD88 inhibitors | shares compounds with TLR9-MyD88 block | TLR9-MyD88 CHO cells cytotoxicity, luminescence | inhibition, % at 4.98 µM | 680 compounds, 39% hits | AID 588336; in the data active = inhibition above about 11%
NOD2 RIPK2 conf = NOD2-RIPK2 interaction inhibition confirmed | shares compounds with NOD2 RIPK2 PPI | CHO cells, NOD2-RIPK2 BLA complementation, CCF4 FRET | inhibition, % at 4.98 µM | 1,200 compounds, 70% hits | AID 624370;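 active = mean inhibition across replicates above a set limit taken from the earlier primary screen, cut at about 21% in these data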
BLA counter-2 = hits BLA reporter in NOD2-RIPK2 inhibitor counterscreen; CHO BLA reporter, CCF4 FRET ratio; AID 624371; inhibition, % at 4.98 µM; 1,200 compounds, 57% hits; shares compounds with NOD2 RIPK2 PPI;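 active = mean inhibition above the low-control mean inhibition plus three low-control SD, cut at about 11% in these data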
A number is an active result. The sample as a whole holds a higher share of hits than the screen did.

Screening CCOc1cc(/C=N/NC(=O)Cn2nc([N+](=O)[O-])cc2C)cc(Br)c1OCc1ccccc1C returned UPR CHOP act inactive, CHOP inh inactive, XBP1 UPR activ 57.0, TLR4-MyD88 BLA inactive, TLR9-MyD88 block inactive, NOD2 RIPK2 PPI inactive and XBP1 UPR conf 79.6.
`COc1ccc(-n2c(=S)[nH]c3cc(C(=O)NCCCN4CCOCC4)ccc3c2=O)cc1OC` gave UPR CHOP act inactive, XBP1 UPR activ inactive, TLR9-MyD88 block inactive and NOD2 RIPK2 PPI inactive.
`O=C1C=CC2(O[C@H](c3ccccc3)[C@@H](c3ccccc3)O2)[C@H](Sc2ccccc2O)C1` gave TLR9-MyD88 block 39.8, NOD2 RIPK2 PPI 92.0, TLR9-MyD88 cf 38.4, BLA counter-1 inactive, TLR9 CHO cytotox 99.7, NOD2 RIPK2 conf 90.7 and BLA counter-2 39.6.
For COc1ccc(NC(=O)CSc2nc3ccc(Nc4nc(N5CCOCC5)nc(N5CCOCC5)n4)cc3s2)cc1 the results were UPR CHOP act inactive, XBP1 UPR activ 57.7, TLR9-MyD88 block inactive, NOD2 RIPK2 PPI inactive and XBP1 UPR conf 31.0.
For CCOc1ccccc1CNC(=O)C1CCN(c2nnc(C)c3c(C)n(-c4ccc(C)cc4)nc23)CC1 the results were UPR CHOP act inactive, XBP1 UPR activ 63.9, TLR9-MyD88 block inactive, NOD2 RIPK2 PPI 37.1, XBP1 UPR conf 85.0, NOD2 RIPK2 conf 35.4 and BLA counter-2 11.6.
CCOc1ccc(C(=O)Nc2cc(-c3nc4ccccc4[nH]3)ccc2Cl)cc1[N+](=O)[O-] was read as UPR CHOP act inactive, CHOP inh 78.7, XBP1 UPR activ 35.1, TLR4-MyD88 BLA inactive, TLR9-MyD88 block inactive, NOD2 RIPK2 PPI inactive and XBP1 UPR conf 535.0.
For COc1ccc(O)c(/C=N/NC(=S)Nc2cccc(S(=O)(=O)N(C)C)c2)c1 the results were CHOP inh inactive, TLR4-MyD88 BLA inactive, TLR9-MyD88 block 25.6, NOD2 RIPK2 PPI 24.9, TLR9-MyD88 cf inactive, BLA counter-1 inactive, TLR9 CHO cytotox 32.4, NOD2 RIPK2 conf inactive and BLA counter-2 21.4.
CCN(CC)c1ccc(-c2nn3c(-c4ccccc4OC)nnc3s2)cc1 was read as UPR CHOP act inactive, XBP1 UPR activ 30.4, TLR4-MyD88 BLA inactive, TLR9-MyD88 block inactive, NOD2 RIPK2 PPI 22.5, XBP1 UPR conf 31.9, NOD2 RIPK2 conf inactive and BLA counter-2 inactive.
Screening COC(=O)CSc1nc(N)c2c3c(sc2n1)C(c1ccccc1)SC(c1ccccc1)C3 (centres undefined) returned UPR CHOP act inactive, CHOP inh inactive, XBP1 UPR activ 38.0, TLR4-MyD88 BLA inactive, TLR9-MyD88 block 25.8, NOD2 RIPK2 PPI inactive, XBP1 UPR conf inactive, TLR9-MyD88 cf inactive, BLA counter-1 inactive and TLR9 CHO cytotox inactive.
For Cc1noc(C)c1CSCC(=O)N1CCN(c2ccc([N+](=O)[O-])cc2)CC1 the results were UPR CHOP act inactive, CHOP inh inactive, XBP1 UPR activ inactive, TLR4-MyD88 BLA inactive, TLR9-MyD88 block inactive and NOD2 RIPK2 PPI inactive.
O=c1c2ccccc2nc(SCc2ccccc2Cl)n1Cc1ccccc1 was read as UPR CHOP act inactive, CHOP inh inactive, XBP1 UPR activ inactive, TLR4-MyD88 BLA inactive, TLR9-MyD88 block inactive and NOD2 RIPK2 PPI inactive.
O=C(CSc1nc2ccccc2[nH]1)N1CCCCC1 was read as UPR CHOP act inactive, CHOP inh inactive, XBP1 UPR activ inactive, TLR4-MyD88 BLA inactive, TLR9-MyD88 block inactive and NOD2 RIPK2 PPI inactive.
For COc1ccc(-c2cc(C#N)nc(Cl)n2)cc1 the results were UPR CHOP act inactive, CHOP inh inactive, XBP1 UPR activ 30.2, TLR9-MyD88 block inactive, NOD2 RIPK2 PPI 27.8, XBP1 UPR conf inactive, NOD2 RIPK2 conf 39.9 and BLA counter-2 inactive.
`Cc1cc(/C=N/n2c(COc3ccccc3)nc3ccccc3c2=O)c(O)c([N+](=O)[O-])c1` gave UPR CHOP act inactive, CHOP inh inactive, XBP1 UPR activ inactive, TLR4-MyD88 BLA inactive, TLR9-MyD88 block inactive and NOD2 RIPK2 PPI inactive.
O=C(NC(=S)Nc1cc(-c2nc3ccccc3[nH]2)ccc1Cl)c1ccc2c(c1)OCO2 was read as UPR CHOP act inactive, CHOP inh 94.4, XBP1 UPR activ 95.5, TLR4-MyD88 BLA inactive, TLR9-MyD88 block inactive, NOD2 RIPK2 PPI inactive and XBP1 UPR conf 164.2.
CC1CCN(c2nc(-c3ccncc3)nc3ccccc23)CC1 was read as UPR CHOP act inactive, CHOP inh inactive, XBP1 UPR activ inactive, TLR4-MyD88 BLA inactive, TLR9-MyD88 block inactive and NOD2 RIPK2 PPI inactive.
Screening Cn1c(CSCc2ccc(Cl)cc2)nnc1SCC(=O)Nc1nccs1 returned UPR CHOP act inactive, CHOP inh inactive, XBP1 UPR activ inactive, TLR4-MyD88 BLA inactive, TLR9-MyD88 block inactive and NOD2 RIPK2 PPI inactive.
Screening COc1ccc(OC)c(NC(=O)c2cc3oc4ccccc4c3cc2O)c1 returned UPR CHOP act inactive, CHOP inh inactive, XBP1 UPR activ 36.8, TLR9-MyD88 block inactive, NOD2 RIPK2 PPI inactive and XBP1 UPR conf inactive.
`C/C(=N\NC(=O)c1nnn(-c2nonc2N)c1C(C)C)c1ccc2ccccc2c1` gave UPR CHOP act inactive, XBP1 UPR activ inactive, TLR9-MyD88 block inactive and NOD2 RIPK2 PPI inactive.
COc1ccccc1Cn1c(=O)oc2ccc(C)cc21 was read as UPR CHOP act inactive, XBP1 UPR activ inactive, TLR9-MyD88 block inactive and NOD2 RIPK2 PPI inactive.
For CCOc1cc(/C=N/O)ccc1OCc1ccc(F)cc1 the results were UPR CHOP act inactive, CHOP inh inactive, XBP1 UPR activ inactive, TLR4-MyD88 BLA inactive, TLR9-MyD88 block inactive and NOD2 RIPK2 PPI inactive.
For COc1ccc(N(CC(=O)N2CCOCC2)S(C)(=O)=O)cc1Cl the results were UPR CHOP act inactive, XBP1 UPR activ inactive, TLR9-MyD88 block inactive and NOD2 RIPK2 PPI inactive.
